High-throughput results: PubChem BioAssay, several laboratories
PHOSPHO1 inh – blocks human PHOSPHO1 phosphatase activity | inhibition, % at 13.3 µM | AID 1565 | 1.1% of 290,000 active | recombinant PHOSPHO1, absorbance phosphatase assay | Q8TCT1; in the data active = inhibition above about 60%
Target sequence (Q8TCT1 whole entry, looked up): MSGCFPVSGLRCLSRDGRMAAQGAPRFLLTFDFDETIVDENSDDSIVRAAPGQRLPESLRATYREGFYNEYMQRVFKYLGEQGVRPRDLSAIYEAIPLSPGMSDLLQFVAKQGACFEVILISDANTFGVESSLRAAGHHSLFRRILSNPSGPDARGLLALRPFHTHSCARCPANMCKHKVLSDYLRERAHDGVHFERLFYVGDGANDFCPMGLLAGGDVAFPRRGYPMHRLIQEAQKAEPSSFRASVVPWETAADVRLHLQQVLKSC
proCasp7 act – counter-screen for procaspase-3 activators: activators of human procaspase-7; P55210; recombinant procaspase-7, Ac-DEVD-pNA absorbance 405 nm; D23A/D198A/D206A triple mutant, cannot self-cleave; scale: DMSO 0, 5 µM enzyme 100; activation, % at 8.5 µM; 0.093% of 330,000 active; AID 463210;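 active = percent activation above the screen-wide mean plus 3 SD, cut at about 25% in these data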
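Replicates: singlicate. Assay system: Procaspase-7 triple mutant (PC-7 D3A). Signal: 405 nm absorbance of p-nitroaniline. Times: 1 h preincubation, 2 h reaction. Buffer or medium: Zinc-free HEPES pH 7.4 with 300 mM NaCl, 0.01% Triton X-100. Also added: DEVD-pNA substrate. Benchmarks: DMSO wells as 0%, DMSO with 5 µM added PC-7 as 100%.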
IDE inh – cellular human IDE inhibition | P14735 | HEK cells, FAbetaB cleavage, fluorescence polarization | inhibition, % at 5.59 µM | 0.41% of 320,000 active | AID 434962;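 active = percent inhibition above the average of all tested compounds plus 3 SD, set per screening campaign, cut at about 16% in these data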;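 also: IDE supplied by intact live HEK cells; FP after avidin binding of uncleaved biotin substrate so inhibition keeps polarization high; 0% = DMSO wells and 100% = 60 µM reference IDE inhibitor Ii1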
IDE cell activ – boosts human insulin-degrading enzyme activity in HEK cells. P14735. FAbeta-B cleavage, fluorescence polarization; 0% vehicle, 100% cell-free pure enzyme wells. activation, % at 5.96 µM. 0.073% of 340,000 active;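 active = activation above the mean of all tested compounds plus 3 SD, set per screening campaign, cut at about 17% in these data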
UBC13 polyUb – inhibitors of human UBC13 polyubiquitin chain formation; AID 485273; TR-FRET; 0.47% of 330,000 active; inhibition, % at 20 µM; in the data active = inhibition above about 45%, passing the limit was not always enough; inconclusive = no clear call, values can overlap the other calls
Target sequence (P61088 whole entry, looked up): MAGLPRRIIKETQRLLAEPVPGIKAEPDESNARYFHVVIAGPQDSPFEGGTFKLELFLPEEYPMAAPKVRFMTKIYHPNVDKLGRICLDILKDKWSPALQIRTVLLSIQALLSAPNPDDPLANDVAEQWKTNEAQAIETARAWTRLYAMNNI
proCasp3 act – procaspase-3 (human) activation; recombinant procaspase-3 D3A, Ac-DEVD-pNA absorbance 405 nm; 0.11% of 330,000 active; activation, % at 8.5 µM;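 active = activation above the mean of all tested compounds plus 3 SD, cut at about 21% in these data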;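 also: 0% = DMSO alone and 100% = DMSO wells spiked with extra 5 µM PC-3 D3A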
Target sequence (P42574 whole entry D9A/D28A/D175A): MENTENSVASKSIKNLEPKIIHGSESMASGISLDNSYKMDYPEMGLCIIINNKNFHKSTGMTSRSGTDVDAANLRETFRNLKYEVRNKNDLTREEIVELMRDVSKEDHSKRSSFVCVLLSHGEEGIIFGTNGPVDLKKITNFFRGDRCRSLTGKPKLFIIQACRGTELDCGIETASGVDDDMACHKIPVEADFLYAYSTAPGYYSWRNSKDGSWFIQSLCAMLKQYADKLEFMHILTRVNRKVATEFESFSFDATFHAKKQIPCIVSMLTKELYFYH
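Test system: Procaspase-3 D3A mutant; medium: Zinc-free HEPES/NaCl buffer with 0.01% Triton X-100 at pH 7.4; reagent: DEVD-pNA substrate; doses: one concentration, 8.5 µM nominal, 0.8% DMSO; times: 1 h preincubation plus 2 h reaction at 25 °C; signal: Epi-absorbance at 405 nm of released p-nitroaniline, 0 and 120 min; replicates: singlicate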
Numbers without * were called inactive; ? = inconclusive; . = no result shown. Sampled rows, rich in hits. Any-hit rate of the full collection: about 1.9%.

SMILES	PHOSPHO1 inh	proCasp7 act	IDE inh	IDE cell activ	UBC13 polyUb	proCasp3 act
O=C(CSc1nnc(COc2ccc(Cl)cc2)n1Cc1ccco1)c1ccccc1F	96.3*	0.7	-1.6	-4.6	-1.0	4.8
COc1cc2c(cc1OC)C(C)N(C(=O)Nc1ccc(F)cc1)CC2 (stereo unspecified)	15.9	3.0	-0.6	-0.2	3.4	0.4
CC(=O)Nc1ccc(C(=O)OCC(=O)Nc2c(C)n(C)n(-c3ccccc3)c2=O)cc1	.	-9.4	4.8	6.1	3.3	-6.0
Cc1cc(C(=O)CSc2nnnn2-c2ccccc2)c(C)n1CCc1ccccc1	83.7*	12.6	2.2	3.0	-4.3	7.5
COc1cc(C(=O)Nc2cc3c(cc2N2CCCCC2)n(C)c(=O)n3C)cc(OC)c1OC	-1.2	6.3	5.8	4.2	18.1	-3.7
CC[C@@]1(O)C(=O)OCc2c1cc1n(c2=O)Cc2cc3c(CN(C)C)c(O)ccc3nc2-1	.	-36.8	-2.8	24.1*	-15.2	-33.8
N#CC1(NC(=O)COC(=O)C2CCN(S(=O)(=O)c3ccc4c(c3)OCCO4)CC2)CCCCC1	.	.	.	6.7	.	.
CCC(CC)NC(=O)c1ccc(NS(=O)(=O)c2ccc3[nH]c(=O)[nH]c3c2)cc1	4.5	8.4	4.4	5.1	-8.1	-3.2
Cn1c(SCC(=O)c2ccc(O)c(O)c2)nnc1-c1cccs1	62.3*	-4.3	7.0	0.5	-9.2	0.6
COc1ccc(NC(=S)NNC(=O)Cn2nc([N+](=O)[O-])cc2C)cc1	79.2*	-1.4	4.3	1.0	2.5	6.5
Cc1nn(C(C)C(=O)NNC(=S)Nc2ccc(Cl)cc2)c(C)c1[N+](=O)[O-] (stereo unspecified)	94.5*	-7.9	-3.2	5.1	-0.9	6.1
CC(OC(=O)CCCN=C1NS(=O)(=O)c2ccccc21)C(=O)NC1CCCCC1C (stereo unspecified)	19.2	-0.8	-1.2	5.2	0.3	-7.7
CN(C)S(=O)(=O)c1ccc(C(=O)NCc2ccccn2)cc1	61.5*	4.8	3.7	4.0	6.2	-1.3
Cc1ccc(Cn2cccc(NC(=O)NC3CCCCC3)c2=O)cc1	66.4*	8.8	-1.3	5.3	9.7	13.3
Cc1coc2c1c(C)cc1oc(=O)c(CC(=O)NCCCCCC(=O)O)c(C)c12	27.3	2.5	0.2	1.4	3.3	-2.5
N#Cc1c(SCc2cccc(Cl)c2)sc(C(=O)c2ccccc2)c1N	61.9*	1.1	-0.1	2.2	-8.4	8.1
Cc1cc(/C=c2/sc3nc4ccccc4n3c2=O)c(C)n1-c1ccccn1	75.2*	-26.2	6.6	-3.2	-5.4	-12.9
CC1=C(C)NC(=S)SC1	73.3*	-13.9	2.1	6.5	-13.1	-13.1
O=C(CN1CCN(S(=O)(=O)c2ccc(Cl)cc2)CC1)NC1CC1	30.1	8.0	-0.2	-5.5	-9.3	-8.8
CCCc1cc(SCC(=O)Nc2c(C)n(C)n(-c3ccccc3)c2=O)n2c(nc3ccccc32)c1C#N	99.8*	-2.0	6.2	.	-16.4	-4.2
COc1ccc(N)c2c1C(=O)c1ccccc1C2=O	3.1	0.5	1.9	4.9	.	-7.5
c1ccc(Cc2nnc3sc(-c4cccnc4)nn23)cc1	10.5	-8.3	-2.7	5.4	8.6	1.3
O=C(Cn1c(SCc2ccccc2)nc2ccccc21)N1CCOCC1	62.3*	-5.1	-2.2	4.6	-8.4	8.0
COC(=O)c1cccc(NC(=O)CN2CCc3ccccc3C2)c1	24.7	0.9	4.2	2.5	2.6	-3.9
O=C1/C(=C/c2cccc([N+](=O)[O-])c2)CCc2ccccc21	10.8	-4.2	5.5	5.6	15.1	6.2
SMILES	PHOSPHO1 inh	proCasp7 act	IDE inh	IDE cell activ	UBC13 polyUb	proCasp3 act
CC(C(=O)c1ccc(-c2ccccc2)cc1)[n+]1ccccc1 (stereo unspecified)	20.6	12.2	5.2	-3.4	-12.2	-4.6
COc1cccc(CNc2ccc3c(c2)ncn3C(C)C)c1OC	-0.1	-1.9	-9.8	20.0*	5.6	-9.7
CCC1C(=O)NCCN1C(=O)c1cccc(OC2CCN(S(=O)(=O)N(C)C)CC2)c1 (stereo unspecified)	64.0*	-6.2	2.3	4.7	0.1	-5.1
CCN(c1ccccc1)S(=O)(=O)c1ccc(N2CCN(c3ccc(OC)cc3)CC2)nc1	.	-4.9	-0.3	26.3*	-9.7	4.6
CC(C)C1Cc2c(sc3ncnc(NN)c23)CO1 (stereo unspecified)	19.9	-12.4	0.2	-3.3	-4.2	-20.2
COCCNC(=O)CSc1cc(-c2ccccc2)c2ccc(OC)cc2n1	21.0	7.9	4.8	-10.6	?	3.7
COc1ccc(CCNC(=O)c2ccccc2NS(=O)(=O)c2c(F)cccc2F)cc1	46.2	3.3	1.2	-0.5	-0.8	1.7
O=C(NNS(=O)(=O)c1ccc(Br)cc1)c1ccccc1-n1cccc1	33.4	-2.4	1.1	-7.4	-16.2	-1.1
CSc1nncc(/C(C)=N\Nc2ccccc2C)n1	95.0*	2.0	6.7	0.0	-3.5	0.2
COc1ccc(NC(=S)NCCCCCC(=O)C[N+](=O)[O-])cc1	77.2*	-35.8	7.7	1.2	-1.9	-18.1
CC(=O)NC(c1ccco1)c1cc(Cl)c2ccc(Cl)nc2c1O (stereo unspecified)	.	-28.1	-2.0	1.0	-9.1	-9.8
Cc1c(C(=O)OC(C)C(C)C[N+](C)(C)C)oc2ccccc12 (stereo unspecified)	86.8*	-20.8	-0.4	5.2	-1.6	-10.4
O=C(CSc1nnc(-c2ccccc2)c2ccccc12)NCCN1C(=O)CSC1=O	.	12.8	-2.7	3.9	1.9	2.1
Cc1ccc(C(CC(=O)O)NC(=O)c2ccc(S(=O)(=O)N3CC(C)OC(C)C3)cc2)cc1 (stereo unspecified)	.	-5.7	6.0	1.4	0.6	9.1
COc1ccc(C2(CNC(=O)Cc3ccccc3)CCCC2)cc1OC	65.2*	7.2	-1.5	-2.9	3.9	1.6
O=C(c1cccc(OC2CCN(Cc3ccc(F)cc3)CC2)c1)N1CCCC1	31.3	.	.	-4.6	3.4	.
FC(F)(F)c1cc(-c2ccccc2)nc(N2CCCCC2)n1	11.4	0.1	3.9	2.8	40.2	3.4
Cc1ccc(NC(=S)NNC(=O)Cn2nc(C(F)F)cc2C(F)F)cc1	-2.7	-1.4	-1.8	-2.8	-4.3	-0.5
S=P(c1ccc(N2CCOCC2)cc1N1CCOCC1)(N1CCOCC1)N1CCOCC1	85.4*	.	.	-2.0	.	.
CCn1c(Cn2nnc(-c3ccccc3)n2)nnc1SCC(=O)Nc1ccc(N(C)C)cc1	78.4*	-1.7	3.3	0.5	-0.1	-4.4
CCc1cc(C(=O)Nc2ccc(S(=O)(=O)NC3=NCCCCC3)cc2)sc1C	.	1.4	11.6	2.3	1.8	-4.7
Cc1cc(-n2c(C)cc(C(=O)CSc3ccc4c(c3)OCCO4)c2C)no1	71.1*	0.8	2.4	0.2	-3.7	-4.7
COc1cc(/C=C/C(=O)OCC(=O)NCc2ccco2)ccc1O	.	7.0	-5.2	9.9	2.4	8.2
COCCCNC1=C(Cl)C(=O)c2ccccc2C1=O	3.6	0.7	-0.6	1.3	-280.1	7.5
